Experiment [1] is filed under the species Bos taurus. In words: Inhibition of bovine tubulin polymerization assessed as lag time for tubulin polymerization at 1 uM measured every 30 secs for 2 hrs by turbidity method. Put shortly: (§1)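 Kit-based turbidity assay with tubulin at 26.7 μM (2.94 mg/mL) in G-PB buffer (polymerization buffer, GTP, glycerol), assembled on ice. Compound stocks in DMSO diluted in water to give 1 or 10 μM. A350 read every 30 s for 2 h at 37 °C. Nocodazole and DMSO (1.43% or 0.14% v/v) as controls. Duplicate assays. Area under curve compared by one-way ANOVA with Bonferroni post-test.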

For experiment [2], the species on record is Bos taurus. Nature of the experiment: Inhibition of bovine tubulin polymerization at 10 uM measured every 30 secs for 2 hrs by turbidity method. The method, boiled down:
as §1

Experiment [3] has as its system MCF7. Nature of the experiment: Cytotoxicity against human MCF7 cells after 72 hrs by MTS/PMS assay. The following applies: for IC50: MCF7, 72 h. Format: functional, cell-based. The method, boiled down:
(§2)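 MCF-7 cells grown in DMEM with 10% heat-inactivated FBS, penicillin, streptomycin, L-glutamine and MEM NEAA at 37 °C, 5% CO2. Seeded at 5000 cells/well. After 24 h, given fresh medium plus compound (DMSO stock diluted in DPBS; final 0–10 μM) for 72 h. Then serum-free medium with MTS/PMS for 1 h at 37 °C. A490 read, viability as % of untreated cells. IC50 read graphically. Six replicates, three independent experiments.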

The species entered for experiment [4] is Bos taurus. In words: Inhibition of bovine tubulin polymerization at 1 uM measured every 30 secs for 2 hrs by turbidity method. Put shortly: as §1
Experiment [5] concerns MCF7. In words: Cytotoxicity against human MCF7 cells assessed as cell viability at 5 to 10 uM after 72 hrs by MTS/PMS assay relative to control. Format: functional. Put shortly: as §2

SMILES strings stand for the structures. Active and inactive are the calls of the source. No cut-off for these calls is given here.

For the compound `CCCCC/C=C\C/C=C\C/C=C\C/C=C\CCCC(=O)Oc1cc(/C=C\c2cc(OC)c(OC)c(OC)c2)ccc1OC`, in the experiment filed under Bos taurus [1], the TIME lay within 0.25 to 0.333 h. Also, in the experiment listed under Bos taurus [2], the inhibition result is “inactive”. Moreover, in the experiment on MCF7 [3], the Activity entry was “Dose-dependent effect” and half-maximal inhibition (IC50) required 700 nM. The inhibition entry in the experiment listed under Bos taurus [4] was “Active”.
`COc1ccc(/C=C\c2cc(OC)c(OC)c(OC)c2)cc1O` [COMBRETASTATIN A4] showed an IC50 with MCF7 [3] of 200 nM. The inhibition result in the experiment filed under Bos taurus [4] was “Active”.
As to `CC/C=C\C/C=C\C/C=C\CCCCCCCC(=O)Oc1cc(/C=C\c2cc(OC)c(OC)c(OC)c2)ccc1OC`, in the experiment listed under Bos taurus [1], the TIME was in the range of 0.25 to 0.333 h. In addition, the inhibition result in the experiment listed under Bos taurus [2] was “inactive”. For the same compound, the IC50 in the experiment with MCF7 [3] was > 10000 nM. The inhibition result in the experiment filed under Bos taurus [4] was “Active”. For the same compound, the Activity with MCF7 [5] is on record as 65 - 75%.
Regarding `CCCCC/C=C\C/C=C\CCCCCCCC(=O)Oc1cc(/C=C\c2cc(OC)c(OC)c(OC)c2)ccc1OC`, in the experiment filed under Bos taurus [1], the TIME fell in the range of 0.25 to 0.333 h. The inhibition entry in the experiment listed under Bos taurus [2] is “inactive”. The IC50 in the experiment with MCF7 [3] is > 10000 nM. The inhibition result in the experiment filed under Bos taurus [4] was “Active”. The Activity with MCF7 [5] was 65 - 75%.

(Values after ChEMBL document CHEMBL4196218, “Synthesis and in Vitro Bioactivity of Polyunsaturated Fatty Acid Conjugates of Combretastatin A-4” (J Nat Prod, 2018).)
